Activity calls are given as the source filed them. The calls are words filed in the database; no cut-off is given here.

For assay [1], the target named is T1, Cholinesterase (Homo sapiens, UniProt P06276). Put plainly: Inhibition of recombinant BuChE (unknown origin) using BTCI as substrate at 20 uM preincubated for 30 mins followed by substrate addition by TECAN multiplate reader analysis relative to control. Summed up: (§1)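 Ellman method as for AChE, using butyrylcholinesterase with BTCI as substrate. Enzyme and compound preincubated 30 min at 37 °C in a CO2 incubator, then DTNB and BTCI added; absorbance read at 417 nm. Screening at 20 μM as % inhibition; IC50 for compounds exceeding 50% inhibition at 20 μM. Triplicate.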
T1 sequence (P06276 whole entry): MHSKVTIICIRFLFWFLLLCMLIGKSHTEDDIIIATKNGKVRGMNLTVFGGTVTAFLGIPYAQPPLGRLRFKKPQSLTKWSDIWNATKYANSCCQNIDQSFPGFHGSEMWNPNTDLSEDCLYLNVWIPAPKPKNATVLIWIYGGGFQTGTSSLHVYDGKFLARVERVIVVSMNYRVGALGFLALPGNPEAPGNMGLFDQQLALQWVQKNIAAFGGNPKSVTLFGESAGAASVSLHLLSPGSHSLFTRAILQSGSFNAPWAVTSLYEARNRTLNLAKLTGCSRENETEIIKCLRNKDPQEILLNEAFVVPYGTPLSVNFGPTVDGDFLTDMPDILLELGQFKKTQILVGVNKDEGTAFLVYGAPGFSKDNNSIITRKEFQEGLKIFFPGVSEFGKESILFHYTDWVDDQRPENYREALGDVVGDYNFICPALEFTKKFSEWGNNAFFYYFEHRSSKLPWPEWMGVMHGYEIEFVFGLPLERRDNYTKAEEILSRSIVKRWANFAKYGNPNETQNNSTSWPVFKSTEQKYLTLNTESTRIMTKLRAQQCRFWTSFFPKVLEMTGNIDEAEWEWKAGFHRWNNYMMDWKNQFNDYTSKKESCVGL

For assay [2], the target named is T2, Amine oxidase [flavin-containing] A (Homo sapiens, UniProt P21397).
T2 sequence (P21397 whole entry): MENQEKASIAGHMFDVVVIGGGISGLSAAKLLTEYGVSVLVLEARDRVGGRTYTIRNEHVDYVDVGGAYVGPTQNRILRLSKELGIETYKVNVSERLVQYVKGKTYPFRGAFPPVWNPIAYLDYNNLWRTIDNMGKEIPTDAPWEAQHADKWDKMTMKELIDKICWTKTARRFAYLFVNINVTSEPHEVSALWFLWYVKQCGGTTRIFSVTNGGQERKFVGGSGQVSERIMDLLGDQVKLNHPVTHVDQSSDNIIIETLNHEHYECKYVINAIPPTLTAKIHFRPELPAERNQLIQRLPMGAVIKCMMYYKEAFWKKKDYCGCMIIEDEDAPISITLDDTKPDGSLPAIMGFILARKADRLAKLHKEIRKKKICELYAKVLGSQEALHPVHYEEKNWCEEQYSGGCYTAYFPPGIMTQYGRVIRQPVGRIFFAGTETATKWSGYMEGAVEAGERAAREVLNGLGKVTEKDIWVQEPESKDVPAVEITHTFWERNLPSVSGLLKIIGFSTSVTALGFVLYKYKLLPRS
Put plainly: Inhibition of recombinant MAO-A (unknown origin) at 20 uM preincubated for 30 mins followed substrate addition by Amplex Red reagent based fluorescence analysis relative to control. The method in brief:
(§2)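 Recombinant MAO enzyme preincubated with compound 30 min at 37 °C; substrate, HRP and Amplex Red working solution then added; H2O2 formation read at 37 °C by fluorescence, ex 545/em 590 nm. Screening at 20 μM as % inhibition versus control; IC50 only for compounds above 50% inhibition at 20 μM; triplicate (n = 3).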

Assay [3] addresses T3, Amine oxidase [flavin-containing] B (Homo sapiens, UniProt P27338).
T3 sequence (P27338 whole entry): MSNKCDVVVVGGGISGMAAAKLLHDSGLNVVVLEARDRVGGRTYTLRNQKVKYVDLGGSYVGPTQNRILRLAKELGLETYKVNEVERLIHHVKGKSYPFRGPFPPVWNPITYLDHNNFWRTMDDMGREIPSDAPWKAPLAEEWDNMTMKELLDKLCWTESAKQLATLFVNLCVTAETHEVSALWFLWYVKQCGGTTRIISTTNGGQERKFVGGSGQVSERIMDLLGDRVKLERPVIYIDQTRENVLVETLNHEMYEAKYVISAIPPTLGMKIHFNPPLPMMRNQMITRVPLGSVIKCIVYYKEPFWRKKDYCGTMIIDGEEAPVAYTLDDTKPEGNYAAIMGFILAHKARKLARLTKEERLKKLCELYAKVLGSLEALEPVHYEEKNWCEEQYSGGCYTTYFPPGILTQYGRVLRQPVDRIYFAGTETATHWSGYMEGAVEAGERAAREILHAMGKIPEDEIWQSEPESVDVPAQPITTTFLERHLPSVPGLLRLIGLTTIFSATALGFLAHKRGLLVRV
Put plainly: Inhibition of recombinant MAO-B (unknown origin) at 20 uM preincubated for 30 mins followed substrate addition by Amplex Red reagent based fluorescence analysis relative to control. Summed up:
as §2

Assay [4] concerns the target Amyloid-beta precursor protein (Homo sapiens) (UniProt P05067). Put plainly: Inhibition of self-induced amyloid beta (1 to 42 residues) (unknown origin) aggregation at 20 uM incubated at 48 hrs by fluorimetry-based thioflavin T assay. The method in brief: (§3)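 Aβ1-42 pretreated with HFIP (1 mg mL−1) and dried, then incubated with compound (20 μM) at 37 °C for 24 h; an aliquot transferred and incubated further to 48 h. Glycine–NaOH buffer pH 8.0 with 5 μM ThT added; fluorescence read at 440–485 nm. % inhibition calculated against the Aβ-only control taken as 0%.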

Assay [5] has the same target. Description: Inhibition of self-induced amyloid beta (1 to 42 residues) (unknown origin) aggregation at 20 uM incubated at 24 hrs by fluorimetry-based thioflavin T assay. Summed up:
as §3

Assay [6] has as its target T1, Cholinesterase. Put plainly: Inhibition of recombinant BuChE (unknown origin) using BTCI as substrate preincubated for 30 mins followed by substrate addition by TECAN multiplate reader analysis. Summed up:
as §1

Assay [7] deals with Amyloid-beta precursor protein (Homo sapiens) (UniProt P05067). Put plainly: Inhibition of self-induced amyloid beta (1 to 42 residues) (unknown origin) aggregation assessed as reduction in fibrils formation measured after 72 hrs by FE-SEM analysis. The method in brief: (§4)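 HFIP-pretreated Aβ1-42 incubated with or without inhibitor for 72 h; samples placed on carbon-coated copper grids, dried 1 h at 37 °C, imaged by FE-SEM. Glycine–NaOH buffer served as blank and Aβ alone as control.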
Amyloid-beta precursor protein (Homo sapiens), sequence (P05067 whole entry, the tested form may be a part): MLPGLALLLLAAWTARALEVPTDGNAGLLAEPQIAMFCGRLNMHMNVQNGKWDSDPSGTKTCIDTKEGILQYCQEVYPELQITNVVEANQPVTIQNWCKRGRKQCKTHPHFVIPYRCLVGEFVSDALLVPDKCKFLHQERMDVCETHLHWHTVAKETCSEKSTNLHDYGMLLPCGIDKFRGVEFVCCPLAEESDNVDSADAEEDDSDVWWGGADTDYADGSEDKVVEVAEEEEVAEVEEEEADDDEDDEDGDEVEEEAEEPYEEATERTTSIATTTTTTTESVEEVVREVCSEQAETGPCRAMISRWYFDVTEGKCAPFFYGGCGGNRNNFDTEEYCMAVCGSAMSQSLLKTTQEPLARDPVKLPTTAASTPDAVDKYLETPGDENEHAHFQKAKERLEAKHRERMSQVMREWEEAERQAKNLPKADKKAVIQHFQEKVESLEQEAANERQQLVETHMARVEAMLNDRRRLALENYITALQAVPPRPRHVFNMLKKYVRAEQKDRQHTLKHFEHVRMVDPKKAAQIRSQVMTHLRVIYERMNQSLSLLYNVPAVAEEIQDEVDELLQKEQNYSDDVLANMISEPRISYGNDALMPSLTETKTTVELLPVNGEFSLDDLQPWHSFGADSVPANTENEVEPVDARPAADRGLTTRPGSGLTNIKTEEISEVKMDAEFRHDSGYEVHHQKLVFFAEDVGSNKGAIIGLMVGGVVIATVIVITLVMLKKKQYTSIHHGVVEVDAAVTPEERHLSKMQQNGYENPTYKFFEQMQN

Assay [8] shares this target. Put plainly: Inhibition of self-induced amyloid beta (1 to 42 residues) (unknown origin) aggregation assessed as reduction in plaques formation measured after 72 hrs by FE-SEM analysis. The method in brief:
as §4

Turning to `C#CCCCOc1c(CN2CCN(Cc3ccccc3)CC2)cc(-c2cc(=O)c3ccccc3o2)cc1OC`, the inhibition came to 7.42% in assay [1], 28.1% in assay [4] and 22.9% in assay [5]. For the same compound, the inhibition at 20 µM turned out to be 5.26% in assay [2] and 22.8% in assay [3].

In the case of `C#CCOc1c(CN2CCOCC2)cc(-c2cc(=O)c3ccccc3o2)cc1CN1CCOCC1`, the inhibition in assay [1] was determined as 9.03%; in assay [4], 23.3%; in assay [5], 14.4%. For the same compound, in assay [3], the inhibition at 20 µM came out at 36.5%.

Regarding `C#CCCCOc1c(CN2CCCCC2)cc(-c2cc(=O)c3ccccc3o2)cc1CN1CCCCC1`, the inhibition in assay [1] came out at 13.7%; in assay [4] it was 18%; in assay [5], 12%. Moreover, the inhibition at 20 µM in assay [3] is 19.7%.

`C#CCCOc1c(CN2CCN(c3ccccc3)CC2)cc(-c2cc(=O)c3ccccc3o2)cc1OC`: in assay [1], the inhibition stood at 1.63%. Further, the inhibition at 20 µM was 9.14% in assay [2] and 35.4% in assay [3].

Take `C#CCCCOc1c(CN2CCOCC2)cc(-c2cc(=O)c3ccccc3o2)cc1OC`: the inhibition in assay [1] worked out at 3.35%. For the same compound, in assay [3], the inhibition at 20 µM is 18.8%.

Turning to `C#CCCCOc1c(CN2CCc3ccccc3C2)cc(-c2cc(=O)c3ccccc3o2)cc1OC`, the inhibition in assay [1] was 51.5%. Also, the inhibition at 20 µM is 11.3% in assay [2] and 19.8% in assay [3]. Moreover, the IC50 in assay [6] was determined as 18.9 µM.

Consider `C#CCOc1c(CN2CCOCC2)cc(-c2cc(=O)c3ccccc3o2)cc1OC`, for which the figures for the inhibition in assay [1], in assay [4] and in assay [5] were 1.17%, 40.4% and 36.1%, respectively. In assay [3], the inhibition at 20 µM amounted to 15.1%.

With `C#CCCOc1c(CN2CCOCC2)cc(-c2cc(=O)c3ccccc3o2)cc1OCC`, the inhibition in assay [1] worked out at 4.42%; in assay [4] it was 23.7%; in assay [5], 24.6%. In addition, in assay [3], the inhibition at 20 µM came out at 6.89%.

Turning to `C#CCCOc1c(CN2CCOCC2)cc(-c2cc(=O)c3ccccc3o2)cc1OC`, in assay [1], the inhibition was determined as 3.11%. Also, the inhibition at 20 µM in assay [2] came to 7.98%; in assay [3], 26.6%.

As to `C#CCOc1ccc(-c2cc(=O)c3ccccc3o2)cc1CN1CCOCC1`, the inhibition in assay [1] was 4.21%; in assay [4] it was 11.6%; in assay [5], 9%. Also, the inhibition at 20 µM in assay [3] amounted to 28.1%.

As for `C#CCCCOc1c(CN2CCN(c3ccccc3)CC2)cc(-c2cc(=O)c3ccccc3o2)cc1OC`, the inhibition in assay [1] amounted to 1.69%. For the same compound, the inhibition at 20 µM in assay [2] was 2.6%; in assay [3], 13.1%.

Take `C#CCCCOc1c(CN2CCOCC2)cc(-c2cc(=O)c3ccccc3o2)cc1CN1CCOCC1`: the inhibition was 1% in assay [1], 26.9% in assay [4] and 23.9% in assay [5]. Also, the inhibition at 20 µM in assay [3] was 18.1%.

Regarding `C#CCCCOc1c(CN(C)Cc2ccccc2)cc(-c2cc(=O)c3ccccc3o2)cc1OC`, the inhibition in assay [1] worked out at 17.6%. Besides, the inhibition at 20 µM in assay [3] is 17.5%.

With `Oc1ccc(/C=C/c2cc(O)cc(O)c2)cc1`, the inhibition result in assay [7] and in assay [8] was “Active” throughout.

Consider `C#CCOc1c(CN2CCOCC2)cc(-c2cc(=O)c3ccccc3o2)cc1OCC`, for which the inhibition at 20 µM in assay [3] was found to be 8.37%.

In the case of `C#CCCCOc1c(CN2CCCCC2)cc(-c2cc(=O)c3ccccc3o2)cc1OCC`, the inhibition in assay [1] was found to be 3.36%. Further, in assay [3], the inhibition at 20 µM is 15.6%.

Turning to `C#CCCCOc1c(CN2CCCCC2)cc(-c2cc(=O)c3ccccc3o2)cc1OC`, the inhibition in assay [1] was found to be 21.6%. For the same compound, the inhibition at 20 µM came to 0.75% in assay [2] and 15.6% in assay [3].

In the case of `C#CCCCOc1c(CN2CCOCC2)cc(-c2cc(=O)c3ccccc3o2)cc1OCC`, in assay [1], the inhibition turned out to be 6.37%. Besides, in assay [3], the inhibition at 20 µM came out at 18.2%.
